From ChEMBL document CHEMBL1123146, “Design, synthesis, and evaluation of omega-iodovinyl- and omega-iodoalkyl-substituted methyl-branched long-chain fatty acids” (J Med Chem, 1985)

What was measured:
Rattus norvegicus [1] = assay: Concentration was measured in mean heart/blood tissue of fasted Fischer 344 rats administered intravenously after 60 minute (radiolabeled with [125I]-; settings: in vivo, iv, 1 h
Rattus norvegicus [2] = assay: Concentration was measured in blood tissue of unfasted Fischer 344 rats administered intravenously after 60 minute (radiolabeled with [125I]-; format: ADME, organism-based; settings: in vivo, iv, 1 h
In short: (§1)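 Female Fischer 344 rats, 10-12 weeks old, 170-200 g, with food and water ad libitum. The 125I-fatty acid was taken up in ethanol, added dropwise to stirred 6% BSA at ~40 °C (final ethanol 10%), filtered, and given as 0.5 mL via lateral tail vein under ether anesthesia. Rats were killed by cervical fracture; blood was taken by cardiac puncture. Organs were rinsed, blotted, weighed and gamma-counted against injectate standards to give %ID/g. Five rats per time point.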

Rattus norvegicus [3] = assay: Concentration was measured in heart tissue of unfasted Fischer 344 rats administered intravenously after 5 minute (radiolabeled with [125I]-; format: ADME, organism-based; settings: in vivo, iv, 5 min
In short: as §1

Rattus norvegicus [4] = species: Rattus norvegicus; assay: Specific activity was determined with radioiodinated iodine-125; format: functional
Rattus norvegicus [5] = assay: Concentration was measured in kidney tissue of unfasted Fischer 344 rats administered intravenously after 60 minute (radiolabeled with [125I]-; format: ADME, organism-based; settings: in vivo, iv, 1 h
In short: as §1

Rattus norvegicus [6] = assay: Concentration was measured in mean heart/blood tissue of unfasted Fischer 344 rats administered intravenously after 10 minute (radiolabeled with [125I]-; format: ADME, organism-based; settings: iv, 10 min
In short: (§2)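 Female Fischer 344 rats, five per time point, each given 11 μCi of the ¹²⁵I-labeled fatty acid (~269 mCi/mmol) via a lateral tail vein in 0.5 mL of 6% BSA (10% ethanol) under ether anesthesia. Blood was drawn by cardiac puncture; organs were rinsed, weighed and gamma-counted against injectate standards. Output is % injected dose/g and mean heart/blood ratio.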

Rattus norvegicus [7] = assay: Concentration was measured in blood tissue of unfasted Fischer 344 rats administered intravenously after 5 minute (radiolabeled with [125I]-; format: ADME, organism-based; settings: in vivo, iv, 5 min
In short: as §1

Rattus norvegicus [8] = assay: Concentration was measured in thyroid tissue of unfasted Fischer 344 rats administered intravenously after 2 minute (radiolabeled with [125I]-; format: ADME, organism-based, Thyroid gland; settings: in vivo, iv, 2 min
In short: (§3)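 Female Fischer 344 rats, 10–12 weeks old (170–200 g), with food and water ad libitum, five per time point. The radioiodinated fatty acid was dissolved in ethanol, added to 6% BSA at ~40 °C (final 10% ethanol), filtered, and injected into a lateral tail vein (0.5 mL) under ether anesthesia. Blood was taken by cardiac puncture; organs were rinsed, blotted, weighed and gamma-counted against injectate standards. Output is % injected dose/g.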

Rattus norvegicus [9] = assay: Concentration was measured in lungs tissue of unfasted Fischer 344 rats administered intravenously after 60 minute (radiolabeled with [125I]-; format: ADME, organism-based, Lung; settings: in vivo, iv, 1 h
In short: as §1

Rattus norvegicus [10] = assay: Concentration was measured in liver tissue of unfasted Fischer 344 rats administered intravenously after 2 minute (radiolabeled with [125I]-; format: ADME, organism-based; settings: in vivo, iv, 2 min
In short: as §1

Rattus norvegicus [11] = assay: Concentration was measured in heart tissue of unfasted Fischer 344 rats administered intravenously after 60 minute (radiolabeled with [125I]-; format: ADME, organism-based; settings: in vivo, iv, 1 h
In short: as §1

Rattus norvegicus [12] = assay: Concentration was measured in thyroid tissue of unfasted Fischer 344 rats administered intravenously after 5 minute (radiolabeled with [125I]-; format: ADME, organism-based, Thyroid gland; settings: in vivo, iv, 5 min
In short: as §3

Rattus norvegicus [13] = assay: Concentration was measured in kidney tissue of unfasted Fischer 344 rats administered intravenously after 10 minute (radiolabeled with [125I]-; format: ADME, organism-based; settings: in vivo, iv, 10 min
In short: as §1

Rattus norvegicus [14] = assay: Concentration was measured in blood tissue of unfasted Fischer 344 rats administered intravenously after 10 minute (radiolabeled with [125I]-; format: ADME, organism-based; settings: in vivo, iv, 10 min
In short: as §1

Rattus norvegicus [15] = assay: Concentration was measured in heart tissue of unfasted Fischer 344 rats administered intravenously after 2 minute (radiolabeled with [125I]-; format: ADME, organism-based; settings: in vivo, iv, 2 min
In short: as §1

Rattus norvegicus [16] = assay: Concentration was measured in liver tissue f unfasted Fischer 344 rats administered intravenously after 10 minute (radiolabeled with [125I]-; format: ADME, organism-based; settings: in vivo, iv, 10 min
In short: as §1

Rattus norvegicus [17] = assay: Concentration was measured in kidney tissue of unfasted Fischer 344 rats administered intravenously after 2 minute (radiolabeled with [125I]-; format: ADME, organism-based; settings: in vivo, iv, 2 min
In short: as §1

Rattus norvegicus [18] = assay: Concentration was measured in mean heart/blood tissue of fasted Fischer 344 rats administered intravenously after 5 minute (radiolabeled with [125I]-; settings: in vivo, iv, 5 min
Rattus norvegicus [19] = assay: Concentration was measured in thyroid tissue of unfasted Fischer 344 rats administered intravenously after 10 minute (radiolabeled with [125I]-; format: ADME, organism-based, Thyroid gland; settings: in vivo, iv, 10 min
In short: as §2

Rattus norvegicus [20] = assay: Concentration was measured in liver tissue of unfasted Fischer 344 rats administered intravenously after 5 minute (radiolabeled with [125I]-; format: ADME, organism-based; settings: in vivo, iv, 5 min
In short: as §1

Rattus norvegicus [21] = assay: Concentration was measured in kidney tissue of unfasted Fischer 344 rats administered intravenously after 5 minute (radiolabeled with [125I]-; format: ADME, organism-based; settings: in vivo, iv, 5 min
In short: as §1

Rattus norvegicus [22] = assay: Concentration was measured in blood tissue of unfasted Fischer 344 rats administered intravenously after 2 minute (radiolabeled with [125I]-; format: ADME, organism-based; settings: in vivo, iv, 2 min
In short: as §1

Rattus norvegicus [23] = assay: Concentration was measured in mean heart/blood tissue of unfasted Fischer 344 rats administered intravenously after 2 minute (radiolabeled with [125I]-; format: ADME, organism-based; settings: in vivo, iv, 2 min
Rattus norvegicus [24] = assay: Concentration was measured in heart tissue of unfasted Fischer 344 rats administered intravenously after 10 min (radiolabeled with [125I]-; format: ADME, organism-based; settings: in vivo, iv
In short: as §1

Rattus norvegicus [25] = assay: Concentration was measured in lungs tissue of unfasted Fischer 344 rats administered intravenously after 10 minute (radiolabeled with [125I]-; format: ADME, organism-based, Lung; settings: in vivo, iv, 10 min
In short: as §1

Rattus norvegicus [26] = assay: Concentration was measured in thyroid tissue of unfasted Fischer 344 rats administered intravenously after 60 minute (radiolabeled with [125I]-; format: ADME, organism-based, Thyroid gland; settings: in vivo, iv, 1 h
In short: as §3

Rattus norvegicus [27] = assay: Concentration was measured in liver tissue of unfasted Fischer 344 rats administered intravenously after 60 minute (radiolabeled with [125I]-; format: ADME, organism-based; settings: in vivo, iv, 1 h
In short: as §1

Rattus norvegicus [28] = assay: Concentration was measured in lungs tissue of unfasted Fischer 344 rats administered intravenously after 5 minute (radiolabeled with [125I]-; format: ADME, organism-based, Lung; settings: in vivo, iv, 5 min
In short: as §1

Rattus norvegicus [29] = assay: Concentration was measured in lungs tissue of unfasted Fischer 344 rats administered intravenously after 2 minute (radiolabeled with [125I]-; format: ADME, organism-based, Lung; settings: in vivo, iv, 2 min
In short: as §1

CC(CCCCCCCCCCCCCCI)CC(=O)O (centres undefined)
Distribution (Rattus norvegicus [1]): 1.32% | Distribution (Rattus norvegicus [2]): 0.72% | Distribution (Rattus norvegicus [3]): 1.93% | Specific activity (Rattus norvegicus [4]): 0.269 Ci mM-1 | Distribution (Rattus norvegicus [5]): 0.59% | Distribution (Rattus norvegicus [6]): 1.35% | Distribution (Rattus norvegicus [7]): 1.43% | Distribution (Rattus norvegicus [8]): 22.5% | Distribution (Rattus norvegicus [9]): 0.68% | Distribution (Rattus norvegicus [10]): 3.93% | Distribution (Rattus norvegicus [11]): 0.95% | Distribution (Rattus norvegicus [12]): 30.2% | Distribution (Rattus norvegicus [13]): 0.96% | Distribution (Rattus norvegicus [14]): 1.31% | Distribution (Rattus norvegicus [15]): 2.68% | Distribution (Rattus norvegicus [16]): 2.54% | Distribution (Rattus norvegicus [17]): 1.35% | Distribution (Rattus norvegicus [18]): 1.35% | Distribution (Rattus norvegicus [19]): 43.3% | Distribution (Rattus norvegicus [20]): 2.5% | Distribution (Rattus norvegicus [21]): 1.06% | Distribution (Rattus norvegicus [22]): 2.47% | Distribution (Rattus norvegicus [23]): 1.09% | Distribution (Rattus norvegicus [24]): 1.77% | Distribution (Rattus norvegicus [25]): 1.16% | Distribution (Rattus norvegicus [26]): 217% | Distribution (Rattus norvegicus [27]): 0.95% | Distribution (Rattus norvegicus [28]): 1.03% | Distribution (Rattus norvegicus [29]): 1.75%
